Assay results taken from publication PMC4720140 (Journal of medicinal chemistry, 2015).
Entries after “also recorded” stand apart in the source; their conditions may differ.

What was measured:
[1] = system: phosphorylation of Akt (Ser473), MDM2 and IKK in PC-3 cells; experiment: Western blot of Akt signaling in PC-3 cells; type: cell-based; settings: different concentrations, 24 h
PH domain of PDK1 = molecular target: T1, PH domain of PDK1 (Homo sapiens, UniProt O15530); experiment: SPR binding to the PDK1 PH domain
T1 sequence (O15530 459-550 limits assumed): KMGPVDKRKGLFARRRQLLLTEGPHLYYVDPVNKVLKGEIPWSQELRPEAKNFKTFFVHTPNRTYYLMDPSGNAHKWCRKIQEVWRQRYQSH
Summary of the method: (§1)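 Surface plasmon resonance: GST-tagged PH-domain fusion protein amine-coupled to a CM5 chip at 17000 response units. Test compound injected at 1–20 µM at a flow rate of 30 µL/min. DMSO at 1% (v/v) or less in samples and running buffer.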

[2] = system: subcutaneous PC-3 xenograft tumors; experiment: PC-3 xenograft tumor growth in nude mice; type: in vivo, athymic nude mice; settings: versus vehicle
[3] = system: phosphorylation of Akt (Ser473), MDM2 and IKK in LNCaP cells; experiment: Western blot of Akt signaling in LNCaP cells; type: cell-based; settings: different concentrations, 24 h
Summary of the method: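 Lines kept in RPMI 1640 with 10% FBS at 37 °C, 5% CO₂. LNCaP were seeded on poly-L-lysine-coated flasks (12000 cells/cm²) for 24 h, then dosed in serum-free RPMI. Cells got test compound for 24 h, then were scraped and lysed in 1% SDS/Tris pH 8 buffer with protease inhibitors. Lysates were spun at 14000g and BCA-normalized, then run on SDS-PAGE/nitrocellulose, probed with primary antibody (1:1000, overnight, 4 °C) and HRP secondary, and detected by ECL.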

[4] = system: phosphorylation of Ser473-Akt, MDM2 and IKK in PC-3 xenograft tumors; experiment: Western blot of Akt signaling markers in PC-3 tumor lysates; type: in vivo, athymic nude mice; settings: after 21 days
[5] = system: ILK distribution in LNCaP cells; experiment: Immunocytochemistry of cellular distribution of ILK in LNCaP cells; type: cell-based; settings: serum-free medium, 24 h
Summary of the method: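 LNCaP cells seeded on poly-L-lysine-coated surfaces at 12000 cells/cm² for 24 h, then exposed to test compound in serum-free RPMI 1640 for 24 h. Fixed in 4% formaldehyde for 20 min, permeabilised with 0.1% Triton X-100 for 15 min at room temperature, blocked in 1% FBS for 1 h. Endogenous ILK stained with antibody (1:300) overnight, then Alexa Fluor-conjugated secondary (1:500) for 2 h. Nuclei stained with DAPI; imaged by confocal microscopy.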

PH domain of PHLPP1 = molecular target: T2, PH domain of PHLPP1 (Homo sapiens, UniProt O60346); experiment: SPR binding to the PHLPP1 PH domain
T2 sequence (O60346 536-636 limits assumed): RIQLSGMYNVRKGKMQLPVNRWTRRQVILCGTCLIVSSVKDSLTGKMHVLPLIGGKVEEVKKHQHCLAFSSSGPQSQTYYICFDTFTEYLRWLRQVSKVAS
Summary of the method: as §1

PH domain of ILK = molecular target: T3, PH domain of ILK (Homo sapiens, UniProt Q13418); experiment: SPR binding to the ILK PH domain
T3 sequence (Q13418 180-212 limits assumed): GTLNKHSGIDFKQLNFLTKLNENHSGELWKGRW
Summary of the method: as §1

[6] = system: Akt and PHLPP1 membrane localization in LNCaP cells; experiment: Immunocytochemistry of cellular distribution of Akt and PHLPP1 in LNCaP cells; type: cell-based; settings: serum-free medium, 24 h
PC-3 cells = experiment: MTT cell viability assay in PC-3 cells; type: cell-based; settings: 24 h exposure in serum-free medium
Summary of the method: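 PC-3 cells plated uncoated at 5000 cells/well in 10% FBS. After 24 h, exposed to test compound in serum-free medium for 24 h. MTT added (0.5 mg/mL final) for 2 h, then medium replaced with DMSO and absorbance read at 595 nm. Viability expressed as % of vehicle-treated control; n = 6, means ± SD.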

[7] = system: membrane translocation of Akt and PHLPP1 in LNCaP cells; experiment: Western blot of membrane versus cytoplasmic fractions of LNCaP cells; type: cell-based; settings: 24 h
[8] = ip injection 50 mg/kg once daily for 21 days
[9] = oral gavage 100 mg/kg once daily

Compound	Phosphorylation level of Akt (Ser473) and/or MDM2 and IKK [1]	Suppression of PC-3 xenograft tumor growth [2, 8]	Phosphorylation level of Akt (Ser473) and/or MDM2 and IKK [3]	Phosphorylation levels of Akt, MDM2 and IKK in tumor lysates [4, 9]	Localization of Akt and PHLPP1 to the plasma membrane ([6]; 10 µM)	Localization of Akt and PHLPP1 to the plasma membrane ([6]; 5 µM)	other results
Cc1c(O)cc2c(c1C)O[C@@](C)(CCCC(C)C)CC2 [Compound 3, (S)-2,7,8-trimethyl-2-(4-methylpentyl)chroman-6-ol]	dose-dependently reduced the phosphorylation level of Akt and/or MDM2 and IKK	significantly suppressed PC-3 xenograft tumor growth	dose-dependently reduced the phosphorylation level of Akt and/or MDM2 and IKK	unable to affect any of these signaling markers	facilitated the localization of Akt and PHLPP1 to the plasma membrane		Kd (PH domain of PDK1): 10.2 ± 1.2 µM; Suppression of PC-3 xenograft tumor growth ([2]; oral gavage 100 mg/kg once daily for 21 days, 100 mg/kg): not apparent; also recorded: no in vivo tumor-suppressive activity; Cellular distribution of ILK ([5]; 10 µM): Lack of effect; Kd (PH domain of PHLPP1): 690 ± 360 nM; Kd (PH domain of ILK): 8.7 ± 3.6 µM
COc1cc2c(c(C)c1C)OC(C)(CCCC(C)C)CC2 (centres unmarked) [Compound 5]							Antiproliferative effect (IC50) in PC-3 cells (PC-3 cells): remained inactive
Cc1c(S(N)(=O)=O)cc2c(c1C)OC(C)(CCCC(C)C)CC2 (centres unmarked) [Compound 20]	dose-dependently reduced the phosphorylation level of Akt and/or MDM2 and IKK	equipotent in suppressing PC-3 tumor growth irrespective of the route of administration	dose-dependently reduced the phosphorylation level of Akt and/or MDM2 and IKK	parallel decreases in the phosphorylation levels of Akt, MDM2, and IKK		facilitated the localization of Akt and PHLPP1 to the plasma membrane	Membrane translocation of Akt and PHLPP1 (membrane versus cytoplasmic fractions) [7]: higher potency than 3 in facilitating the membrane translocation; Suppression of PC-3 xenograft tumor growth ([2]; oral gavage 100 mg/kg once daily for 21 days): equipotent in suppressing PC-3 tumor growth irrespective of the route of administration; Phosphorylation levels of Akt, MDM2 and IKK in tumor lysates ([4]; ip injection 50 mg/kg once daily): parallel decreases in the phosphorylation levels of Akt, MDM2, and IKK; Cellular distribution of ILK ([5]; 5 µM): Lack of effect; also recorded: no apparent changes in the distribution of ILK
CC(C)CCCC1(C)CCc2cc(S(N)(=O)=O)cc(F)c2O1 (centres unmarked) [Compound 21]	failed to elicit Ser473-Akt dephosphorylation		failed to elicit Ser473-Akt dephosphorylation		no change in the cellular distribution of Akt or PHLPP1		
CC(C)CCCC1(C)CCc2cc(S(N)(=O)=O)cc(Br)c2O1 (centres unmarked) [Compound 22]	dose-dependently reduced the phosphorylation level of Akt and/or MDM2 and IKK		dose-dependently reduced the phosphorylation level of Akt and/or MDM2 and IKK			facilitated the localization of Akt and PHLPP1 to the plasma membrane	
